Active and inactive are the calls of the source. Unless noted, no cut-off for these calls is given here.

The subject of one series is CHO. Description: Effect on forskolin-induced cAMP accumulation in CHO cells preincubated for 5 mins followed by forskolin addition measured after 15 mins in presence of [3H]-cAMP by radiometric assay. Format: ADME, cell-based, Cricetulus griseus. The conditions noted are these: chinese hamster, 0.25 h. In outline:
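CHO cells stably expressing human GPR84, or the parent non-transfected CHO line, incubated in HBSS (pH 7.4) at 37 °C with RO-20-1724 (final 40 µM). Forskolin (10 µM) added with or without test compound for 15 min. Cells lysed in hot (90 °C) EDTA/Triton X-100 solution. cAMP measured radiometrically with bovine adrenal binding protein and [³H]cAMP, expressed as % of forskolin-alone response.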

The target of series [1] is T1, Free fatty acid receptor 4 (Homo sapiens) (UniProt Q5NUL3).
T1 sequence (whole entry): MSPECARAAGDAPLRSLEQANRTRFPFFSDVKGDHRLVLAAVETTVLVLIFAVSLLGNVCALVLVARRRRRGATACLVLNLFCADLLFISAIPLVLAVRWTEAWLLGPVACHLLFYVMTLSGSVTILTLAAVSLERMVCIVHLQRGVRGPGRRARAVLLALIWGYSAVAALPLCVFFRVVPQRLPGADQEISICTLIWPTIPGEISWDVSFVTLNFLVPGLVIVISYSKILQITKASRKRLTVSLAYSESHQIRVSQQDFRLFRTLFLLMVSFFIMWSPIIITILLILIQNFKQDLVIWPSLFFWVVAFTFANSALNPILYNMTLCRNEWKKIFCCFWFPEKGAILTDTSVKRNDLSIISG
Put plainly: Antagonist activity at human FFAR4 expressed in CHO cells assessed as inhibition of TUG-89-induced beta-arrestin recruitment at 10 uM preincubated for 30 mins followed by TUG-89 addition measured after 90 mins by beta-galactosidase complementation assay. Format: cell-based.

Series [2] has as its target G-protein coupled receptor 35 (Homo sapiens) (UniProt Q9HC97). Put plainly: Agonist activity at human GPR35 at 10 uM.
Series [3] deals with T1, Free fatty acid receptor 4 (Homo sapiens). Put plainly: Agonist activity at human FFAR4 expressed in CHO cells assessed as beta-arrestin recruitment at 10 uM after 90 mins by beta-galactosidase complementation assay. Format: cell-based. In short, it runs like this:
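Human FFAR4 in CHO β-galactosidase complementation cells, 30,000 per well, serum-free F12 ~4 h before assay; final DMSO 1 %, compounds 10 µM. Agonist mode: 90 min with agonist, then detection 60 min rt dark; luminescence. 3–4 experiments in duplicate.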
On the technique in general: Arrestin recruitment assays detect the binding of arrestin to an activated receptor.

The target in series [4] is Free fatty acid receptor 1 (Homo sapiens, UniProt O14842). Description: Agonist activity at Gq protein coupled human FFAR1 expressed in human 1321N1 cells assessed as induction of intracellular calcium level at 10 uM measured at 1.2 secs time interval by Fluo-4-AM dye based fluorescence assay. Format: functional, cell-based. In outline:
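1321N1 astrocytoma cells retrovirally expressing human FFAR1, 50,000 per well, loaded 60 min at rt in dark with 3 µM Fluo-4-AM and 0.06 % Pluronic F-127 in HBSS. Compounds at 10 µM final; antagonist mode uses 30 min preincubation before TUG-424 (final 1 µM). Fluorescence at 520 nm (excitation 485 nm), 90 reads at 1.2 s intervals. Normalized to TUG-424 at 10 µM (agonist) or 1 µM (antagonist).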
On the technique in general: A change in cytosolic calcium serves as a functional read-out for many receptors and channels.

In series [5] the target is T2, G-protein coupled receptor 84 (Homo sapiens, UniProt Q9NQS5). Description: Agonist activity at Gi coupled human GPR84 expressed in CHO cells assessed as inhibition of forskolin-induced cAMP accumulation at 10 uM after 15 mins in presence of [3H]-cAMP by radiometric assay relative to decanoic acid. Format: functional, cell-based. In outline: (§1)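 Forskolin (10 µM) added with or without test compound for 15 min. Cells lysed in hot (90 °C) EDTA/Triton X-100 solution. cAMP measured radiometrically with bovine adrenal binding protein and [³H]cAMP, expressed as % of forskolin-alone response.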
T2 sequence (Q9NQS5 whole entry): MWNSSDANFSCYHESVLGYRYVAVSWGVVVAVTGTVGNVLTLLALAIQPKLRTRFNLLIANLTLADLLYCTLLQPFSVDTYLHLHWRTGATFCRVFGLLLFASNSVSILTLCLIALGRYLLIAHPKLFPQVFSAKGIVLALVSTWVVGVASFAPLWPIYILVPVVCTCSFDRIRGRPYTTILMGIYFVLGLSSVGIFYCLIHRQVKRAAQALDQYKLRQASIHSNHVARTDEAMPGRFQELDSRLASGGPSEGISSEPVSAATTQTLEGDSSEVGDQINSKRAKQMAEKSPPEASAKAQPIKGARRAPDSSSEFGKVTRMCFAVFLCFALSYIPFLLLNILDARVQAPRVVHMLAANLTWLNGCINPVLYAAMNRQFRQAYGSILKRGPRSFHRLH
(In general: cAMP levels reflect the balance of adenylyl cyclase and phosphodiesterase activity.)

Series [6] addresses T3, Aryl hydrocarbon receptor (Homo sapiens, UniProt P35869).
T3 sequence (P35869 whole entry): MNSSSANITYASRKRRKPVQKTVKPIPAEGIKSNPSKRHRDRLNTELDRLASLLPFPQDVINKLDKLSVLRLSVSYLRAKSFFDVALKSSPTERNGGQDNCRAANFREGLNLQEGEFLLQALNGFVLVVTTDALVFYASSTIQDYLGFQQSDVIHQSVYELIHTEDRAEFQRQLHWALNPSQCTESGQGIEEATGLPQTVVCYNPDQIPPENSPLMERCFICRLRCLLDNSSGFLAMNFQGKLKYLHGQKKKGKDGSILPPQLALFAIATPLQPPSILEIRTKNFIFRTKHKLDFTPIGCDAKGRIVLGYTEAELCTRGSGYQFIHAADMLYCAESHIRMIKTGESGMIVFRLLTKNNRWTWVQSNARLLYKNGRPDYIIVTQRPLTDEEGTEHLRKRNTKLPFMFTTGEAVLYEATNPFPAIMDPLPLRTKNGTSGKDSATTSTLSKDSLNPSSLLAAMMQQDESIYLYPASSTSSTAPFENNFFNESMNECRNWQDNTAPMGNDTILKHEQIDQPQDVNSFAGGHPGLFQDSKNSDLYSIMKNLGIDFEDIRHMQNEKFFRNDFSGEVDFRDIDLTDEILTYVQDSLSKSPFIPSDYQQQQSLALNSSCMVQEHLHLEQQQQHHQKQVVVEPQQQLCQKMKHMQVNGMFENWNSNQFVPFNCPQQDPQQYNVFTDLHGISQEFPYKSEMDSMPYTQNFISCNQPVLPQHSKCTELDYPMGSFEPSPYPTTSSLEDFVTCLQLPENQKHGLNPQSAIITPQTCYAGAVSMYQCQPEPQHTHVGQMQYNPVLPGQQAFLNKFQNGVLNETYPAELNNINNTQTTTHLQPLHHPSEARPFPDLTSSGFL
Description: Activation of AhR in human HepG2 cells assessed as induction of CYP1A1 mRNA expression at 5 to 20 uM after 18 hrs by RT-PCR method. Format: ADME, cell-based. In outline: (§2)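 HepG2 cells (3x10^5 cells/ml) stimulated 18 h with 5 µM or 20 µM test compound or left untreated; 3-methylcholanthrene (10 µM) as positive control. RNA extracted for read-out; three independent experiments.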

Series [7] addresses T2, G-protein coupled receptor 84. Description: Agonist activity at human GPR84 expressed in CHO cells assessed as beta-arrestin recruitment at 10 uM after 90 mins by beta-galactosidase complementation assay relative to embelin. Format: cell-based. In outline:
(§3)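 CHO cells co-expressing human GPR84–β-galactosidase fragment and β-arrestin–complementary fragment, 20,000 per well. Compounds in DMSO (final ≤1 %) added for 90 min, then detection reagent for 60 min at rt; luminescence read. Three to five independent experiments in duplicate.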

For series [8] the target is unchanged. Put plainly: Agonist activity at Gi coupled human GPR84 expressed in CHO cells assessed as inhibition of forskolin-induced cAMP accumulation after 15 mins in presence of [3H]-cAMP by radiometric assay. Format: functional, cell-based. In outline:
as §1

Series [9] concerns the target T3, Aryl hydrocarbon receptor. Description: Activation of AhR in human HepG2 cells assessed as induction of CYP1A1 mRNA expression at 20 uM after 18 hrs by RT-PCR method. Format: ADME, cell-based. In short, it runs like this:
as §2

The target in series [10] is T2, G-protein coupled receptor 84. Description: Agonist activity at human GPR84 expressed in CHO cells assessed as beta-arrestin recruitment after 90 mins by beta-galactosidase complementation assay. Format: cell-based. In short, it runs like this:
as §3

Series [11] in a line: Stability of the compound in water at 100 uM up to 24 hrs by HPLC-MS analysis. The conditions noted are these: buffer. Format: physicochemical. In short, it runs like this: (§4)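 Stock (2.5 mM in methanol/acetonitrile 1:1) diluted to 100 µM final in water, 0.01 % aqueous ammonia (pH 9), 1 mM NaOH (pH 11), or artificial gastric acid (pepsin, NaCl, HCl; pH 1.2). Incubated at 37 °C up to 24 h, sampled at intervals. Analysed by LC-ESI-MS on C18 at 25 °C with water/2 mM ammonium acetate–acetonitrile gradient.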

Series [12] in a line: Stability of the compound in 1 mM sodium hydroxide solution at 100 uM at pH 11 up to 24 hrs by HPLC-MS analysis. Format: physicochemical. Conditions: buffer, pH 11, 24 h. In short, it runs like this: as §4
Series [13] has as its target T2, G-protein coupled receptor 84. Put plainly: Ratio of EC50 for human GPR84 expressed in CHO cells assessed as beta-arrestin recruitment to EC50 for Gi coupled human GPR84 expressed in CHO cells assessed as inhibition of forskolin-induced cAMP accumulation. Format: functional, cell-based.
A short description of series [14]: Stability of the compound in 0.01% ammonia solution at 100 uM at pH 9 up to 24 hrs by HPLC-MS analysis. Format: physicochemical. Conditions: buffer, pH 9, 24 h. In short, it runs like this:
as §4

Series [15] is described as follows: Stability of the compound in pH 1.2 artificial gastric fluid containing HCl, NaCl and pepsin assessed as parent compound remaining at 100 uM after 4 hrs by HPLC-MS analysis. In outline: as §4
For series [16], the target named is T3, Aryl hydrocarbon receptor. Description: Activation of AhR in human HepG2 cells assessed as induction of CYP1A1 mRNA expression at 10 uM after 18 hrs by RT-PCR method. Format: ADME, cell-based. In outline:
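HepG2 cells seeded at 3x10^5 cells/ml were exposed to compound for 18 h alongside untreated cells and a 3-methylcholanthrene (10 µM) positive control. Total RNA was then extracted for transcript measurement. Three independent experiments were run.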

Series [17] deals with T2, G-protein coupled receptor 84. Description: Agonist activity at Gi coupled human GPR84 expressed in CHO cells assessed as inhibition of forskolin-induced cAMP accumulation up to 100 uM preincubated for 5 mins followed by forskolin addition measured after 15 mins in presence of [3H]-cAMP by radiometric assay. Format: functional, cell-based. In outline:
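Concentration-response in CHO-hGPR84 cells. Compound preincubated 5 min, then forskolin 10 µM added for a further 15 min. Maximal forskolin-induced cAMP without agonist set as 100 %. […] Mean ± SEM of 3 independent experiments in duplicate.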

The nature of series [18]: Stability of the compound in pH 1.2 artificial gastric fluid containing HCl, NaCl and pepsin assessed as parent compound remaining at 100 uM after 1 hr by HPLC-MS analysis. In outline:
as §4

Series [19] deals with T3, Aryl hydrocarbon receptor. Description: Activation of AhR in human HepG2 cells assessed as induction of CYP1A1 mRNA expression after 18 hrs by RT-PCR method. Format: ADME, cell-based. In outline: as §2
A short description of series [20]: Stability of the compound in pH 1.2 artificial gastric fluid containing HCl, NaCl and pepsin assessed as parent compound remaining at 100 uM after 2 hrs by HPLC-MS analysis. In short, it runs like this: as §4

Chain of G-protein coupled receptor 35 (Homo sapiens) (Q9HC97 whole entry): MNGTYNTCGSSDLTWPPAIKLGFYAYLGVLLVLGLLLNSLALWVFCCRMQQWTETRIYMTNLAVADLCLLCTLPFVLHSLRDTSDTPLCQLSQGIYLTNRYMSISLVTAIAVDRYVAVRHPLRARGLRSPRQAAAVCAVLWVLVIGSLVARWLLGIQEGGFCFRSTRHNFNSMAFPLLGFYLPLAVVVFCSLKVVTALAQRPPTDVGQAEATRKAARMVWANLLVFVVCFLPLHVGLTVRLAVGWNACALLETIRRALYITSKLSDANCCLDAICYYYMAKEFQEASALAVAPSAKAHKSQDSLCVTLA
Chain of Free fatty acid receptor 1 (O14842 whole entry): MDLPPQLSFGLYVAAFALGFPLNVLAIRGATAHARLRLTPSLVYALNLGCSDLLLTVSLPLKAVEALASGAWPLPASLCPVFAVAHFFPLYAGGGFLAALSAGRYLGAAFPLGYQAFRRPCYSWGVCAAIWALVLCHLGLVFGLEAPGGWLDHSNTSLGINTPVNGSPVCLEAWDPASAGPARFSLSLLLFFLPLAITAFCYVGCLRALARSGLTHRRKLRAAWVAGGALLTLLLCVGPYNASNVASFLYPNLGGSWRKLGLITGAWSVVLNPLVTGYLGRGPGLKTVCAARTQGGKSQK

For orientation: Emax means the greatest response seen or fitted, relative to the assay's reference. For the molecule `Fc1cc(F)c2[nH]cc(Cc3c[nH]c4c(F)cc(F)cc34)c2c1`, the values for the Activity result (with CHO; in series [6]) were “Non-Toxic” and “Not Active”, respectively. The inhibition entry in series [1] is “inactive”. Further, the outcome in series [2], in series [3] and in [4] was inactive. Besides, the Emax was determined as 131% in [5] and 385% in series [7]. Moreover, in series [8], the inhibition entry was “Dose-dependent effect”.
The EC50 is the concentration giving half of the maximal effect. As to `Fc1ccc2[nH]cc(Cc3c[nH]c4ccc(F)cc34)c2c1`, the Activity entry in series [9] is recorded as “Not Active”; in the series with CHO, “Non-Toxic”. Moreover, the EC50 in [10] came out at 4.33 µM; in [8] it was 0.08 µM. Further, the inhibition result in [1] is “inactive”. The Stability entry in series [11] is “Stable”; in series [12], “Stable”; in series [14] it was “Stable”; in series [15] it was 57%. Besides, the outcome in [2], in [3] and in series [4] was inactive. The Ratio EC50 in series [13] was determined as 54. Besides, the Emax in series [5] is 117%; in series [7], 125%. Also, in series [8], the inhibition result was “Dose-dependent effect”.
For the molecule `Cc1ccc2cc3c(ccc4ccccc43)c3c2c1CC3` [3-METHYLCHOLANTHRENE], the outcome in series [16] was Active. Moreover, in series [17], the inhibition result was “inactive”.
For the molecule `c1ccc2c(Cc3c[nH]c4ccccc34)c[nH]c2c1` [ARUNDINE], the Activity result in the series on CHO is “Non-Toxic”; in series [19], “Dose-dependent effect”. Also, in [1], the inhibition result was “inactive”. Also, the Stability entry in series [11] was “Stable”; in series [12], “Stable”; in series [18], 63%; in [14], “Stable”; in series [15] it was 35%; in series [20], 49%. In addition, the outcome in series [2], in [3] and in series [4] was inactive. For the same molecule, the Emax in series [5] is 125%; in series [7], 60%. Further, in [5], the fold change (FC) is 29. The inhibition result in [8] was “Dose-dependent effect”.

For the origin of these results see ChEMBL document CHEMBL4014307, “Diindolylmethane Derivatives: Potent Agonists of the Immunostimulatory Orphan G Protein-Coupled Receptor GPR84” (J Med Chem, 2017).
